Data published in ChEMBL document CHEMBL1121494, “Prostaglandins and congeners. 22. Synthesis of 11-substituted derivatives of 11-deoxyprostaglandins E1 and E2. Potential bronchodilators” (1980).

Tested on: Cavia porcellus
Assay: Relative potency against bronchoconstrictions, induced by intravenous administration of histamine at doses […] in guinea pig.
Type: functional
How it was run: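 Anesthetized guinea pigs (intraperitoneal urethane), curarized with iv gallamine; modified Konzett-Rossler set-up. Bronchoconstriction provoked by iv histamine or serotonin at 5.6-22.5 μg/kg, doses giving a 20 to 50 cm water rise in tracheal pressure; 12 s iv injections repeated every 5 min. Test compounds given iv. Broncholytic activity scored in at least four animals per spasmogen per dose level, expressed as potency relative to l-PGE₂.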

Compound	Relative potency
CCCCC[C@H](O)/C=C/[C@H]1C(SCC(C)O)CC(=O)[C@@H]1C/C=C\CCCC(=O)OC (some centres undefined)	2
CCCCC[C@@H](O)/C=C/[C@H]1[C@H](SCCO)CC(=O)[C@@H]1C/C=C\CCCC(=O)OC	19
CCCCC[C@H](O)/C=C/[C@H]1[C@@H](SCCO)CC(=O)[C@@H]1C/C=C\CCCC(=O)OC	10
CCCCC[C@H](O)/C=C/[C@H]1C(SCC)CC(=O)[C@@H]1C/C=C\CCCC(=O)OC (some centres undefined)	1
CCCCC[C@H](O)/C=C/[C@H]1C(SCC(=O)O)CC(=O)[C@@H]1C/C=C\CCCC(=O)OC (some centres undefined)	0.1
CCCCC[C@H](O)/C=C/[C@H]1C(SCCCO)CC(=O)[C@@H]1C/C=C\CCCC(=O)OC (some centres undefined)	0.8
CCCCC[C@H](O)/C=C/[C@H]1C(SCCN(CC)CC)CC(=O)[C@@H]1C/C=C\CCCC(=O)OC (some centres undefined)	22
CCCCC[C@H](O)/C=C/[C@H]1C(SCCN(C)C)CC(=O)[C@@H]1C/C=C\CCCC(=O)OC (some centres undefined)	14
CCCCC[C@H](O)/C=C/[C@H]1C(SCCS)CC(=O)[C@@H]1C/C=C\CCCC(=O)OC (some centres undefined)	0.4
CCCCC[C@H](O)/C=C/[C@H]1C(Sc2cccc(O)c2)CC(=O)[C@@H]1C/C=C\CCCC(=O)OC (some centres undefined)	0.2
CCCCC[C@H](O)/C=C/[C@H]1C(SCCC)CC(=O)[C@@H]1C/C=C\CCCC(=O)OC (some centres undefined)	<0.2
CCCCC[C@H](O)/C=C/[C@H]1C(SCC(=O)OCC)CC(=O)[C@@H]1C/C=C\CCCC(=O)OC (some centres undefined)	3
CCCCC[C@H](O)/C=C/C1CCC(=O)[C@@H]1C/C=C\CCCC(=O)O (some centres undefined)	92
CCCCC[C@H](O)/C=C/[C@H]1C(SCCO)CC(=O)[C@@H]1CCCCCCC(=O)O (some centres undefined)	104
CCCCCC(O)CSC1CC(=O)[C@H](C/C=C\CCCC(=O)OC)[C@H]1/C=C/[C@H](O)CCCCC (some centres undefined)	<0.2
CCCCC[C@H](O)/C=C/[C@H]1C(SCCN)CC(=O)[C@@H]1C/C=C\CCCC(=O)OC (some centres undefined)	0.3
CCCCC[C@H](O)/C=C/[C@H]1C(SCCCS)CC(=O)[C@@H]1C/C=C\CCCC(=O)OC (some centres undefined)	9
CCCCC[C@H](O)/C=C/[C@H]1[C@H](SCCO)CC(=O)[C@@H]1C/C=C\CCCC(=O)O	55
CCCCC[C@H](O)/C=C/[C@H]1C(SCC(O)CO)CC(=O)[C@@H]1C/C=C\CCCC(=O)OC (some centres undefined)	11
CCCCC[C@H](O)/C=C/[C@H]1[C@H](SCCO)CC(=O)[C@@H]1C/C=C\CCCC(=O)OC	100
CCCCC(O)C/C=C/[C@H]1[C@H](SCCO)CC(=O)[C@@H]1CCCCCCC(=O)O (mixture of isomers)	24
CCCCCC(C)(O)/C=C/[C@H]1[C@H](SCCO)CC(=O)[C@@H]1CCCCCCC(=O)O (mixture of isomers)	16
CCCCC(C)(O)C/C=C/[C@H]1[C@H](SCCO)CC(=O)[C@@H]1C/C=C\CCCC(=O)OC (mixture of isomers)	109
CCCCCC/C=C/[C@H]1[C@H](SCCO)CC(=O)[C@@H]1C/C=C\CCCC(=O)OC (racemic)	14
CCCCC[C@H](O)/C=C/[C@H]1[C@H](OCCO)CC(=O)[C@@H]1CCCCCCC(=O)O (racemic)	14
CCCCC[C@H](O)/C=C/[C@H]1[C@H](OCCO)CC(=O)[C@@H]1C/C=C\CCCC(=O)OC (racemic)	3
CCCCC[C@H](O)/C=C/[C@H]1[C@H](SCCO)CC(=O)[C@@H]1C/C=C\CCCC(=O)OC (racemic)	30
CCCCC[C@@H](O)/C=C/[C@H]1[C@@H](SCCO)CC(=O)[C@@H]1C/C=C\CCCC(=O)OC (racemic)	6
CCCCC[C@H](O)/C=C/[C@H]1[C@H](O)CC(=O)[C@@H]1C/C=C\CCCC(=O)O [DINOPROSTONE]	570
